ChEMBL document CHEMBL4138082 (Eur J Med Chem, 2017)
Activity calls are given as the source filed them. No cut-off for these calls is given here.

Tests used:
HepG2 [1] = assay: Induction of apoptosis in human HepG2 cells assessed as early apoptotic cells at 0.0625 uM after 48 hrs in presence of hemoglobin by Annexin V-APC/7-AAD staining based flow cytometry (reference value: 3.18%); assay type: functional
HT-29 = assay: Antiproliferative activity against human HT-29 cells after 72 hrs by MTT assay; assay type: functional, cell-based; conditions: HT-29, 72 h
Outline: (§1)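 MTT assay. Cells were seeded and grown 24 h at 37 °C in 5% CO2, then exposed to compound or left untreated for 72 h. MTT (5 mg/mL stock) was added for 4 h and the formazan dissolved in DMSO. OD was read at 570 nm. IC50 is the concentration giving 50% growth inhibition, reported as mean ± SD of three independent experiments. Vehicle reference was 0.1% DMSO.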

HepG2 [2] = assay: Cell cycle arrest in human HepG2 cells assessed as S phase accumulation at 0.0625 uM after 48 hrs by propidium iodide staining based flow cytometry (reference value: 43.88%); assay type: functional
Outline: (§2)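 HepG-2 cells were plated and grown 24 h at 37 °C, then treated 48 h at 0, 0.0625, 0.125 or 0.25 µM, with 0.1% DMSO as control. Cells were fixed overnight in 70% ethanol at 4 °C, treated with RNase A and stained with propidium iodide. DNA content was measured by flow cytometry to give cell-cycle phase distribution.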

HepG2 [3] = assay: Induction of apoptosis in human HepG2 cells assessed as cell population with mitochondrial membrane potential loss at 0.0625 uM measured after 48 hrs by JC-1 staining based flow cytometry (reference value: 1.49%); assay type: functional
Outline: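 HepG-2 cells were exposed 48 h to 0.0625, 0.125 or 0.25 µM or to vehicle, then washed in PBS and stained with JC-1 in the dark. Red aggregate versus green monomer fluorescence was measured by flow cytometry to give the percentages of cells with healthy versus collapsed mitochondrial membrane potential.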

HepG2 [4] = assay: Induction of apoptosis in human HepG2 cells assessed as late apoptotic cells at 0.25 uM after 48 hrs in presence of hemoglobin by Annexin V-APC/7-AAD staining based flow cytometry (reference value: 3.36%); assay type: functional
HepG2 [5] = assay: Cell cycle arrest in human HepG2 cells assessed as G1 phase accumulation at 0.125 uM after 48 hrs in presence of hemoglobin by propidium iodide staining based flow cytometry (reference value: 52.93%); assay type: functional
HepG2 [6] = assay: Antiproliferative activity against human HepG2 cells after 72 hrs by MTT assay; assay type: functional, cell-based; conditions: HepG2, 72 h; outline: as §1
HepG2 [7] = assay: Cell cycle arrest in human HepG2 cells assessed as S phase accumulation at 0.125 uM after 48 hrs in presence of hemoglobin by propidium iodide staining based flow cytometry (reference value: 36.40%); assay type: functional
HepG2 [8] = assay: Cell cycle arrest in human HepG2 cells assessed as G2 phase accumulation at 0.125 uM after 48 hrs by propidium iodide staining based flow cytometry (reference value: 23.38%); assay type: functional; outline: as §2
HepG2 [9] = assay: Induction of apoptosis in human HepG2 cells assessed as early apoptotic cells at 0.25 uM after 48 hrs by […] based flow cytometry (reference value: 3.18%); assay type: functional
HepG2 [10] = assay: Induction of apoptosis in human HepG2 cells assessed as early apoptotic cells at 0.125 uM after 48 hrs by […] based flow cytometry (reference value: 3.18%); assay type: functional
HepG2 [11] = assay: Downregulation of Bcl-xl level in human HepG2 cells up to 0.25 uM after 48 hrs by Western blot method; assay type: functional, cell-based
Outline: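 HepG-2 cells were exposed 48 h to 0, 0.0625, 0.125 or 0.25 µM and lysed on ice for 20 min. Equal protein loads were run on 12% SDS-PAGE and transferred to PVDF. Membranes were probed overnight at 4 °C with primary antibodies, then with HRP-conjugated secondaries, and detected by ECL chemiluminescence.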

C[C@H]1CCC/C=C/[C@@H]2C[C@H](OC(=O)CCCC(=O)OCCOc3no[n+]([O-])c3S(=O)(=O)c3ccccc3)C[C@H]2[C@H](OC(=O)CCCC(=O)OCCOc2no[n+]([O-])c2S(=O)(=O)c2ccccc2)/C=C/C(=O)O1
Activity (HepG2 [1]): 3.25% | IC50 (HT-29): 0.16 µM | Activity (HepG2 [2]): 48.2% | Activity (HepG2 [3]): 16.58% | Activity (HepG2 [4]): 12.24% | Activity (HepG2 [5]): 63.24% | IC50 (HepG2 [6]): 0.18 µM | Activity (HepG2 [7]): 30.54% | Activity (HepG2 [8]): 17% | Activity (HepG2 [9]): 15.03% | Activity (HepG2 [10]): 13.23% | Activity (HepG2 [11]): Active
